Measurements as given in PubChem BioAssay.
Activity calls are given as the source filed them.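 How the source made its calls, unless noted: active means viability at or below 10% of carrier control in both of two separate runs; inconclusive means viability at or below 10% in only one of the two runs; inactive means the rest.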

Assays:
[1] = reducers of endogenous Her2 protein level, primary screen, SKBR3 breast tumor cells, AlphaScreen, ATP viability (AID 461;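 active means Her2 level under about 52% in both replicate screens, with viability over 70% of control, limit read from the data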;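 on Her2 level: lower value means less Her2 protein in the cells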;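 on viability: percent of carrier control wells set as 100% viability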); conditions: 18-24 h, measured here: SKBR3 viability, ATP luminescence, at 10 µM
[2] = biological target: Receptor tyrosine-protein kinase erbB-2 (Homo sapiens) (UniProt P04626); assay: as above; conditions: 18-24 h, at 10 µM, stronger effect = lower value
Sequence of Receptor tyrosine-protein kinase erbB-2 (Homo sapiens) (P04626 whole entry, looked up): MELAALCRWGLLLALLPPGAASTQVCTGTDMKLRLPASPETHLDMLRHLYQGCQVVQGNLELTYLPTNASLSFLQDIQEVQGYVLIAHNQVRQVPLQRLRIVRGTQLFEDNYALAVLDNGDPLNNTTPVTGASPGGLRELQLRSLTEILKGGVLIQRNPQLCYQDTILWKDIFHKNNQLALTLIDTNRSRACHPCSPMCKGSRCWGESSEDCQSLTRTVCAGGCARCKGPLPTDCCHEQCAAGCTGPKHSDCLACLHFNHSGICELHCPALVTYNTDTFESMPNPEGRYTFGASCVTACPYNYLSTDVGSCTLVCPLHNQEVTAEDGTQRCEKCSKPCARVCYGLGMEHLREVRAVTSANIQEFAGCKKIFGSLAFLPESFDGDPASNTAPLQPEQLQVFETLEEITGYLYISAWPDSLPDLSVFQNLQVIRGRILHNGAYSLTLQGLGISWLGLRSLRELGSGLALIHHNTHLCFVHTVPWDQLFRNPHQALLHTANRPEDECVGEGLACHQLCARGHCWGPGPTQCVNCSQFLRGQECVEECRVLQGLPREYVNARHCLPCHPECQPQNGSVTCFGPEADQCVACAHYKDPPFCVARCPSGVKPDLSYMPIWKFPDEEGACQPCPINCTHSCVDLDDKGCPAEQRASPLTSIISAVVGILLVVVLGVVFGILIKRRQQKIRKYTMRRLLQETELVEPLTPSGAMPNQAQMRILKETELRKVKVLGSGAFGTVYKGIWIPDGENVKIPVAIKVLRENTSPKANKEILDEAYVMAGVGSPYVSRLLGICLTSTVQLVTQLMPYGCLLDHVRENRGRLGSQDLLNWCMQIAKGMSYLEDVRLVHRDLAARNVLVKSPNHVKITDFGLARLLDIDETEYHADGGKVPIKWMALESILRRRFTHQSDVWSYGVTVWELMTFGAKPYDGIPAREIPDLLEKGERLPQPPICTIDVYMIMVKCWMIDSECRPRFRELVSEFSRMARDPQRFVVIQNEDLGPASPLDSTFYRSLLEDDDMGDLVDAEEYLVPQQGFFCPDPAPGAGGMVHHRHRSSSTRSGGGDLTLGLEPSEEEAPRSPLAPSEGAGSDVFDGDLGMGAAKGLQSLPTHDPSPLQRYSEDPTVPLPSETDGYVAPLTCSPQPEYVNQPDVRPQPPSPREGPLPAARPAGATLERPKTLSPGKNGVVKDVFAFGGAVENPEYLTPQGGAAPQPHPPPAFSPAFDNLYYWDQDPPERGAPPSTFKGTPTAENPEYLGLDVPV

[3] = SK-BR-3 cell growth inhibitors, pilot screen, 24 h, human (AID 572); conditions: SK-BR-3 viability, CellTiter-Glo luminescence, at 10 µM, stronger effect = lower value;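 further: compound exposure lasted between 18 and 24 h rather than exactly 24 h; 100% = carrier-treated control wells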
[4] = HUVEC growth inhibition – cell-based, human, primary screen (AID 575;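 active means viability at or below 30% in both replicate assays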;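 further: 100% = median of untreated cell wells with 0.1% DMSO on each plate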); conditions: HUVEC proliferation, CellTiter-Glo luminescence, 72 h; at 10 µM; stronger effect = lower value
Outline: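 Material: primary human umbilical vein endothelial cells / Schedule: 72 h exposure, 37 °C, 5% CO2, 30 min RT equilibration / Signal: ATP-based CellTiter-Glo luminescent read / Read-out basis: percent of median DMSO-control luminescence / Control set: 32 DMSO-only cell-control wells (high), 32 MePR drug-control wells (low) per plate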

[5] = growth inhibitors of H69AR lung tumor, primary screen, human, duplicate replicates (AID 580;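 active means viability at or under a set limit in both replicates, limit being median viability minus 3 SD, cut at about 48% in these data, passing the limit was not always enough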;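 further: 100% = mean luminescence of untreated wells and 0% = no signal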); conditions: H69AR lung tumor cells viability, ATP luminescence, 72 h; at 10 µM; stronger effect = lower value
[6] = reversal of MRP1-mediated doxorubicin resistance, pilot screen, H69AR cells, doxorubicin co-treatment (AID 601;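 active means viability loss from added drug above about 55%, and viability with drug at most 40%, in both replicates, limit read from the data, passing the limit was not always enough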); conditions: CellTiter-Glo, 72 h, at 10 µM; for differential viability (reversal): stronger effect = higher value
[7] = 384-well plate pilot, post-Golgi transport modulator project, inhibition of yeast transport mutant growth (AID 636; in the data active means inhibition above about 31%); conditions: absorbance 615 nm, about 18 h, stronger effect = higher value
[8] = growth suppression of yeast trafficking mutant, preliminary HTS, modulators of trafficking downstream of Golgi apparatus project, 1536-format plate, OD 615 nm (AID 637; in the data active means inhibition above about 30%); conditions: yeast transport mutant growth, absorbance 615 nm, 18 h; stronger effect = higher value
[9] = H69AR cells + 2 uM doxorubicin, measured here: viability with 2 uM doxorubicin, stronger effect = lower value
[10] = H69AR cells, compound alone cytotoxicity

SMILES | viability [1] | Her2 level [2] | viability [3] | viability [4] | viability [5] | differential viability (reversal) ([6]; H69AR cells + 2 uM doxorubicin) | viability [6, 9] | viability [6, 10] | inhibition [7] | inhibition [8]
COc1cc(C(=O)OCC(=O)N(C)Cc2ccccc2)cc(OC)c1OC | 106% | 96.5% (inactive) | 106% (inactive) | 103% (inactive) | 94.8% (inactive) | -2.6% (inactive) | 97.4% | 94.8% | -5.34% (inactive) | 0.79% (inactive)
Cc1ccc(-n2c(=O)c(C#N)cc3c(=O)n4ccccc4nc32)cc1 | 100% | 84.5% (inactive) | 100% (inactive) | 62.1% (inactive) | 97% (inactive) | 7.35% (inactive) | 89.6% | 97% | -4.59% (inactive) | 2.06% (inactive)
COc1cc(OC)cc(C(=O)NCCN2CCOCC2)c1 | 105% | 92% (inactive) | 105% (inactive) | 98.3% (inactive) | 94.1% (inactive) | 1.49% (inactive) | 92.6% | 94.1% | -4.47% (inactive) | -4.36% (inactive)
NCC(O)COc1ccc2c(c1)OCO2 (stereo not given) | 99% | 120% (inactive) | 99% (inactive) | 104% (inactive) | 100% (inactive) | 3.33% (inactive) | 97% | 100% | 3.16% (inactive) | 6.39% (inactive)
CCC1(C)Cc2c(C#N)c(N)n(-c3ccccc3)c(=O)c2CO1 (stereo not given) | 100% | 106% (inactive) | 100% (inactive) | 104% (inactive) | 109% (inactive) | 19.4% (inactive) | 89.7% | 109% | -0.13% (inactive) | -3.64% (inactive)
CCOC(=O)N1CCN(CC(=O)c2c(C)[nH]c3ccccc23)CC1 | 94% | 98% (inactive) | 94% (inactive) | 79.9% (inactive) | 75.2% (inactive) | -7.93% (inactive) | 83.1% | 75.2% | -5.41% (inactive) | -3.93% (inactive)
CCOCCn1cnc2sc(C(=O)Nc3nc(C)c(C(=O)OCC)s3)c(C)c2c1=O | 110% | 81% (inactive) | 110% (inactive) | 75.7% (inactive) | 78% (inactive) | -14.5% (inactive) | 92.5% | 78% | -1.18% (inactive) | -2.42% (inactive)
COC(=O)c1[nH]c2cc(OC)ccc2c1NC(=O)CN1CCOCC1 | 116% | 90.5% (inactive) | 116% (inactive) | 95% (inactive) | 94.3% (inactive) | 3.07% (inactive) | 91.3% | 94.3% | 0% (inactive) | -4.19% (inactive)
Cc1cc(C)n(S(=O)(=O)Cc2ccccc2)n1 | 102% | 135% (inactive) | 102% (inactive) | 97.4% (inactive) | 92.2% (inactive) | -0.205% (inactive) | 92.4% | 92.2% | -6.32% (inactive) | 4.59% (inactive)
O=C(Nc1ccccc1C(F)(F)F)c1cc(S(=O)(=O)N2CCOCC2)ccc1F | 96.5% | 91.5% (inactive) | 96.5% (inactive) | 102% (inactive) | 90.4% (inactive) | 8.93% (inactive) | 81.5% | 90.4% | -6.49% (inactive) | 1.43% (inactive)
Cc1c(C(=O)O)sc2ncn(C)c(=O)c12 | 106% | 78% (inactive) | 106% (inactive) | 100% (inactive) | 103% (inactive) | 11.7% (inactive) | 91.7% | 103% | -7.76% (inactive) | -4% (inactive)
O=C(c1ccccc1Br)N1CCN(c2ccccc2)CC1 | 85% | 83.5% (inactive) | 85% (inactive) | 93.6% (inactive) | 102% (inactive) | 12.9% (inactive) | 88.9% | 102% | -8.22% (inactive) | -4.76% (inactive)
Nc1cc(-c2ccccc2)ccc1O | 100% | 70.5% (inactive) | 100% (inactive) | 86.3% (inactive) | 73% (inactive) | 12% (inactive) | 60.9% | 73% | -7.16% (inactive) | 8.33% (inactive)
CCOC(=O)c1sc(NC(=O)CNC(=O)Cn2cnc3sc(C)c(C)c3c2=O)nc1C | 94% | 88.5% (inactive) | 94% (inactive) | 93.4% (inactive) | 104% (inactive) | 7.01% (inactive) | 96.7% | 104% | 1.18% (inactive) | 2.26% (inactive)
CC1CCN(CC(O)COC2CCC(C(C)(C)C)CC2)CC1 (stereo not given) | 82% | 76% (inactive) | 82% (inactive) | 73.8% (inactive) | 74.5% (inactive) | 3.15% (inactive) | 71.4% | 74.5% | 97.8% (active) | 84.4% (active)
CCOC(=O)N1CCN(C(=O)CCc2c(C)nc3c(c(C)nn3-c3ccc(C)c(C)c3)c2C)CC1 | 92% | 88.5% (inactive) | 92% (inactive) | 82% (inactive) | 86.2% (inactive) | 6.21% (inactive) | 80% | 86.2% | -1.71% (inactive) | -7.64% (inactive)
CCC(=NC(C)c1ccccc1)c1c(O)n(C)c(=O)n(C)c1=O (stereo not given) | 94% | 88% (inactive) | 94% (inactive) | 72.8% (inactive) | 90.7% (inactive) | -14.2% (inactive) | 105% | 90.7% | -2.89% (inactive) | 6.39% (inactive)
COc1ccc(C)cc1S(=O)(=O)N1CCN(Cc2ccccc2)CC1 | 98% | 94.5% (inactive) | 98% (inactive) | 96.1% (inactive) | 91.2% (inactive) | -1.38% (inactive) | 92.6% | 91.2% | -2.24% (inactive) | 1.13% (inactive)
O=C(NCC(=O)N(c1cnc2ccccc2c1)C(C(=O)NC1CCCC1)c1ccncc1)c1ccco1 (stereo not given) | 86% | 94% (inactive) | 86% (inactive) | 94.5% (inactive) | 90.1% (inactive) | -3.65% (inactive) | 93.7% | 90.1% | 3.64% (inactive) | 13.4% (inactive)
O=C(CNc1ccc(Oc2ccccc2)cc1)N1CCOCC1 | 92.5% | 95.5% (inactive) | 92.5% (inactive) | 92.1% (inactive) | 105% (inactive) | 4.96% (inactive) | 100% | 105% | -7.81% (inactive) | 6.98% (inactive)
Cc1cccc(-n2c(O)c(C=Nc3ccccc3N)c(=O)[nH]c2=O)c1 | 108% | 94.5% (inactive) | 108% (inactive) | 88.2% (inactive) | 10.1% (active) | -28.2% (inactive) | 38.3% | 10.1% | -5.19% (inactive) | -0.16% (inactive)
Cc1ccc(-n2nnnc2SCC(=O)N2CCN(C(=O)c3ccco3)CC2)c(C)c1 | 119% | 84.5% (inactive) | 119% (inactive) | 86% (inactive) | 95.5% (inactive) | 0.745% (inactive) | 94.8% | 95.5% | -7.76% (inactive) | -2.18% (inactive)
CCS(=O)(=O)N1CCC(C(=O)NC2CCCCCCC2)CC1 | 98% | 110% (inactive) | 98% (inactive) | 108% (inactive) | 97.5% (inactive) | 7.86% (inactive) | 89.6% | 97.5% | -0.51% (inactive) | -1.5% (inactive)
CC(=O)Nc1ccc(Oc2ccc3nc(C)[nH]c3c2)cc1 | 97.5% | 93.5% (inactive) | 97.5% (inactive) | 113% (inactive) | 95.4% (inactive) | -9.67% (inactive) | 105% | 95.4% | -6.58% (inactive) | -10.3% (inactive)
